From ChEMBL document CHEMBL1158122, “Anti-inflammatory, anti-tumor-promoting, and cytotoxic activities of constituents of marigold (Calendula officinalis) flowers” (J Nat Prod, 2006)

How the values were obtained:
NCI-H322M = assay: Cytotoxicity against human NCI-H322M cells after 48 hrs by SRB assay; assay type: functional
NCI-H460 = assay: Cytotoxicity against human NCI-H460 cells after 48 hrs by SRB assay; assay type: functional; details: NCI-H460, 48 h
NCI-H522 = assay: Cytotoxicity against human NCI-H522 cells after 48 hrs by SRB assay; assay type: functional; details: NCI-H522, 48 h
COLO 205 = assay: Cytotoxicity against human COLO205 cells after 48 hrs by SRB assay; assay type: functional; details: COLO 205, 48 h
HCC 2998 = assay: Cytotoxicity against human HCC2998 cells after 48 hrs by SRB assay; assay type: functional; details: HCC 2998, 48 h
[1] = Cytotoxicity against human HCT 116 cells after 48 hrs by SRB assay; assay type: functional; details: HCT-116, 48 h
HT-29 = assay: Cytotoxicity against human HT-29 cells after 48 hrs by SRB assay; assay type: functional; details: HT-29, 48 h
KM12 = assay: Cytotoxicity against human KM12 cells after 48 hrs by SRB assay; assay type: functional; details: KM12, 48 h
SW-620 = assay: Cytotoxicity against human SW620 cells after 48 hrs by SRB assay; assay type: functional; details: SW-620, 48 h
SF-268 = assay: Cytotoxicity against human SF-268 cells after 48 hrs by SRB assay; assay type: functional; details: SF-268, 48 h
SNB-19 = assay: Cytotoxicity against human SNB-19 cells after 48 hrs by SRB assay; assay type: functional; details: SNB-19, 48 h
U-251 = assay: Cytotoxicity against human U251 cells after 48 hrs by SRB assay; assay type: functional; details: U-251, 48 h
Outline: (§1)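 Tested in the NCI panel of 60 human tumour cell lines covering lung, colon, melanoma, renal, ovarian, breast and leukaemia. At least five concentrations were run in 10-fold dilutions starting from 10^-4 M. Exposure was continuous for 48 h. Growth or viability was estimated by sulforhodamine B protein staining, and GI50 values were reported.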

LOX IMVI = assay: Cytotoxicity against human LOX IMVI cells after 48 hrs by SRB assay; assay type: functional
Malme-3M = assay: Cytotoxicity against human MALME-3M cells after 48 hrs by SRB assay; assay type: functional
SK-MEL-2 = assay: Cytotoxicity against human SK-MEL-2 cells after 48 hrs by SRB assay; assay type: functional; details: SK-MEL-2, 48 h
[2] = Cytotoxicity against human SK MEL28 cells after 48 hrs by SRB assay; assay type: functional; details: SK-MEL-28, 48 h
SK-MEL-5 = assay: Cytotoxicity against human SK-MEL-5 cells after 48 hrs by SRB assay; assay type: functional; details: SK-MEL-5, 48 h
UACC-257 = assay: Cytotoxicity against human UACC-257 cells after 48 hrs by SRB assay; assay type: functional; details: UACC-257, 48 h; outline: as §1
UACC-62 = assay: Cytotoxicity against human UACC-62 cells after 48 hrs by SRB assay; assay type: functional; details: UACC-62, 48 h; outline: as §1
IGROV-1 = assay: Cytotoxicity against human IGROV1 cells after 48 hrs by SRB assay; assay type: functional; details: IGROV-1, 48 h
OVCAR-3 = assay: Cytotoxicity against human OVCAR-3 cells after 48 hrs by SRB assay; assay type: functional; details: OVCAR-3, 48 h
OVCAR-5 = assay: Cytotoxicity against human OVCAR5 cells after 48 hrs by SRB assay; assay type: functional; details: OVCAR-5, 48 h
OVCAR-8 = assay: Cytotoxicity against human OVCAR8 cells after 48 hrs by SRB assay; assay type: functional; details: OVCAR-8, 48 h
786-0 = assay: Cytotoxicity against human 786-0 cells after 48 hrs by SRB assay; assay type: functional; details: 786-0, 48 h
NCI-H23 = assay: Cytotoxicity against human NCI-H23 cells after 48 hrs by SRB assay; assay type: functional; details: NCI-H23, 48 h
CAKI-1 = assay: Cytotoxicity against human Caki-1 cells after 48 hrs by SRB assay; assay type: functional; details: CAKI-1, 48 h
RXF 393 = assay: Cytotoxicity against human […] cells after 48 hrs by SRB assay; assay type: functional; details: RXF 393, 48 h
SN12C = assay: Cytotoxicity against human SN12C cells after 48 hrs by SRB assay; assay type: functional
TK-10 = assay: Cytotoxicity against human TK-10 cells after 48 hrs by SRB assay; assay type: functional; details: TK-10, 48 h; outline: as §1
UO-31 = assay: Cytotoxicity against human UO-31 cells after 48 hrs by SRB assay; assay type: functional; details: UO-31, 48 h; outline: as §1
PC-3 = assay: Cytotoxicity against human PC-3 cells after 48 hrs by SRB assay; assay type: functional; details: PC-3, 48 h
MCF7 = assay: Cytotoxicity against human MCF7 cells after 48 hrs by SRB assay; assay type: functional; details: MCF7, 48 h
NCI/ADR-RES = assay: Cytotoxicity against human NCI/ADR-RES cells after 48 hrs by SRB assay; assay type: functional
MDA-MB-231 = assay: Cytotoxicity against human MDA-MB-231 cells after 48 hrs by SRB assay; assay type: functional; details: MDA-MB-231, 48 h
[3] = Cytotoxicity against human Hs 578T cells after 48 hrs by SRB assay; assay type: functional
MDA-MB-435 = assay: Cytotoxicity against human MDA-MB-435 cells after 48 hrs by SRB assay; assay type: functional; details: MDA-MB-435, 48 h
BT-549 = assay: Cytotoxicity against human BT-549 cells after 48 hrs by SRB assay; assay type: functional; details: BT-549, 48 h
T47D = assay: Cytotoxicity against human T47D cells after 48 hrs by SRB assay; assay type: functional; outline: as §1
HCT-15 = assay: Cytotoxicity against human HCT-15 cells after 48 hrs by SRB assay; assay type: functional; details: HCT-15, 48 h
Raji [4] = assay: Inhibition of TPA-induced EBV-early antigen activation in human Raji cells at 1000 molar ratio relative to TPA; assay type: cell-based; design: scale not given: the % may be the effect or the level left; details: human gammaherpesvirus 4
Raji [5] = assay: Inhibition of TPA-induced EBV-early antigen activation in human Raji cells at 500 molar ratio relative to TPA; assay type: cell-based; design: scale not given: the % may be the effect or the level left; details: human gammaherpesvirus 4
Raji [6] = assay: Inhibition of TPA-induced EBV-early antigen activation in human Raji cells at 100 molar ratio relative to TPA; assay type: cell-based; design: scale not given: the % may be the effect or the level left; details: human gammaherpesvirus 4
Raji [7] = assay: Inhibition of TPA-induced EBV-early antigen activation in human Raji cells at 10 molar ratio relative to TPA; assay type: cell-based; design: scale not given: the % may be the effect or the level left; details: human gammaherpesvirus 4
[8] = Inhibition of TPA-induced EBV-early antigen activation in human Raji cells relative to TPA; assay type: cell-based, human gammaherpesvirus 4
[9] = Cytotoxicity against human Raji cells assessed as cell viability at 1000 molar ratio; assay type: cell-based; details: read-out: Activity
Outline: (§2)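 Raji cells were treated with 32 pmol TPA to induce EBV early antigen activation. The test agent was added at 10, 100, 500 or 1000 mol ratio relative to TPA, and Raji cell viability was measured alongside EA activation.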

[10] = Cytotoxicity against human Raji cells assessed as cell viability at 500 molar ratio; assay type: cell-based; details: read-out: Activity; outline: as §2
[11] = Cytotoxicity against human Raji cells assessed as cell viability at 100 molar ratio; assay type: cell-based; details: read-out: Activity; outline: as §2
[12] = Cytotoxicity against human Raji cells assessed as cell viability at 10 molar ratio; assay type: cell-based; details: read-out: Activity; outline: as §2
HL-60 = assay: Cytotoxicity against human HL-60 cells after 48 hrs by SRB assay; assay type: functional; details: HL-60, 48 h
CCRF-CEM = assay: Cytotoxicity against human CCRF-CEM cells after 48 hrs by SRB assay; assay type: functional
K562 = assay: Cytotoxicity against human K-562 cells after 48 hrs by SRB assay; assay type: functional; details: K562, 48 h
MOLT-4 = assay: Cytotoxicity against human MOLT-4 cells after 48 hrs by SRB assay; assay type: functional; details: MOLT-4, 48 h
A549 = assay: Cytotoxicity against human A549 cells after 48 hrs by SRB assay; assay type: functional; details: A549, 48 h
EKVX = assay: Cytotoxicity against human EKVX cells after 48 hrs by SRB assay; assay type: functional
HOP-62 = assay: Cytotoxicity against human HOP-62 cells after 48 hrs by SRB assay; assay type: functional; details: HOP-62, 48 h
NCI-H226 = assay: Cytotoxicity against human NCI-H226 cells after 48 hrs by SRB assay; assay type: functional; details: NCI-H226, 48 h
ACHN = assay: Cytotoxicity against human ACHN cells after 48 hrs by SRB assay; assay type: functional

IC50 [8]: 479 molar ratio
Compound: COC(=O)[C@H]1O[C@@H](O[C@H]2CC[C@]3(C)[C@H]4CC=C5[C@@H]6CC(C)(C)CC[C@]6(C(=O)O)CC[C@@]5(C)[C@]4(C)CC[C@H]3C2(C)C)[C@H](O)[C@@H](O[C@@H]2O[C@H](CO)[C@H](O)[C@H](O)[C@H]2O)[C@@H]1O
GI50 (NCI-H322M): 7.59 µM
GI50 (NCI-H460): 11.5 µM
GI50 (NCI-H522): 10.5 µM
GI50 (COLO 205): 8.64 µM
GI50 (HCC 2998): 7.14 µM
GI50 [1]: 6.39 µM
GI50 (HT-29): 12.4 µM
GI50 (KM12): 8.83 µM
GI50 (SW-620): 7.28 µM
GI50 (SF-268): 7.56 µM
GI50 (SNB-19): 6.82 µM
GI50 (U-251): 6.08 µM
GI50 (LOX IMVI): 6.27 µM
GI50 (Malme-3M): 6.22 µM
GI50 (SK-MEL-2): 11.9 µM
GI50 [2]: 10.2 µM
GI50 (SK-MEL-5): 6.14 µM
GI50 (UACC-257): 6.89 µM
GI50 (UACC-62): 6.23 µM
GI50 (IGROV-1): 20.1 µM
GI50 (OVCAR-3): 13.9 µM
GI50 (OVCAR-5): 7.31 µM
GI50 (OVCAR-8): 9.96 µM
GI50 (786-0): 6.36 µM
GI50 (NCI-H23): 6.46 µM
GI50 (CAKI-1): 12.2 µM
GI50 (RXF 393): 11.3 µM
GI50 (SN12C): 6.34 µM
GI50 (TK-10): 7.22 µM
GI50 (UO-31): 33.3 µM
GI50 (PC-3): 6.43 µM
GI50 (MCF7): 9.93 µM
GI50 (NCI/ADR-RES): 7.24 µM
GI50 (MDA-MB-231): 7.28 µM
GI50 [3]: 8.77 µM
GI50 (MDA-MB-435): 13.3 µM
GI50 (BT-549): 6.93 µM
GI50 (T47D): 8.16 µM
GI50 (HCT-15): 6.57 µM
Activity (Raji [4]): 10%
Activity (Raji [5]): 47.2%
Activity (Raji [6]): 71.2%
Activity (Raji [7]): 100%
viability at 1000 molar ratio [9]: 70%
viability at 500 molar ratio [10]: > 80%
viability at 100 molar ratio [11]: > 80%
viability at 10 molar ratio [12]: > 80%
GI50 (HL-60): 6.92 µM
GI50 (CCRF-CEM): 5.79 µM
GI50 (K562): 8.17 µM
GI50 (MOLT-4): 2.17 µM
GI50 (A549): 7.22 µM
GI50 (EKVX): 6.59 µM
GI50 (HOP-62): 6.21 µM
GI50 (NCI-H226): 6.18 µM
GI50 (ACHN): 5.99 µM
